High-throughput results: PubChem, several laboratories
HEK293 NFkB inh: inhibitors of the PMA/ionomycin-induced NF-kB reporter in HEK293 cells; AID 465; HEK-293 NF-kB luciferase reporter, luminescence; inhibition, % at 3 µM; actives 0.21% (n = 62,000);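 active = inhibition above the mean of all tested compounds plus 3 SD, cut at about 40% in these data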;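 also: 0% = stimulated DMSO wells and 100% = 10 µM reference inhibitor 5653914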
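Signal: luciferase luminescence; Material: HEK-293 cells with stable firefly luciferase reporter driven by four HIV NF-kB elements; Probe or stimulus: PMA with ionomycin; Replication: tested once; Times: 1 h compound pretreatment, then 16 h stimulation at 37 °C, 5% CO2; Benchmarks: DMSO and 10 µM reference inhibitor; Evaluation: per-plate % inhibition versus controls.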
5HT1a antag: antagonists of human 5-HT1a serotonin receptor | P08908 | CHO 5-HT1a Ga15 NFAT-bla reporter, antagonist mode | inhibition, % at 10 µM | actives 0.68% (n = 62,000) | AID 612;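 active = inhibition above the mean of all tested compounds plus 3 SD, cut at about 43% in these data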;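 also: receptor stimulated by 5-CT agonist at 100 nM near EC80; beta-lactamase reporter measured by ratiometric fluorescence of a cleavable substrate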
SKBR3 24h inh: SK-BR-3 proliferation inhibitors. SK-BR-3 viability, CellTiter-Glo ATP luminescence, 24 h; hits give low values. viability, % at 10 µM. actives 0.47% (n = 41,000);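 active = viability at or below the median of all test compounds minus 3 SD, in both replicates if run twice, cut at about 45% in these data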;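 also: 100% = median untreated cell wells and 0% = median positive control drug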
5HT1a ag: activates the human 5-HT1a serotonin receptor. activation, % at 10 µM. actives 0.56% (n = 65,000). AID 567. CHO 5-HT1a Ga15 NFAT-bla reporter, FRET ratio; 0% basal, 100% maximal reference agonist. P08908;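 active = activation above the screen-wide mean activation plus 3 SD, cut at about 19% in these data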;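 also: 0% = DMSO wells and 100% = 5-CT at EC100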
5HT1E antag: 5-HT1E (human) receptor antagonism. CHO 5-HT1E Ga15 NFAT-bla reporter, FRET, antagonist. actives 0.99% (n = 65,000). inhibition, % at 6 µM. P28566;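 active = inhibition above a set limit, the mean inhibition across every tested compound plus 3 SD, cut at about 29% in these data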;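 also: signal is the 460 over 535 nm emission ratio of beta-lactamase substrate; 0% = agonist plus DMSO wells and 100% = wells without agonist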
Target sequence (P28566 whole entry, looked up): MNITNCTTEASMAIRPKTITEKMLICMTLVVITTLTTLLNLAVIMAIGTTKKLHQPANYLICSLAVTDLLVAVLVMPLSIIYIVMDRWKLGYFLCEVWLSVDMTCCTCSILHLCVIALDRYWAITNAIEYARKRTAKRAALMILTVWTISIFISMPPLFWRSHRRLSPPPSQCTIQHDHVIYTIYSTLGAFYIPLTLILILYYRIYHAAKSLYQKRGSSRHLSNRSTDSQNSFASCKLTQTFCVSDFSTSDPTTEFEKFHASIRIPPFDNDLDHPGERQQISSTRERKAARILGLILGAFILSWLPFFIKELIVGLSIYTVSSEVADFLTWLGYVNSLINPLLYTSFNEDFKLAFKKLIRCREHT
HTR1E agonist: activates the human 5-HT1E serotonin receptor. CHO 5-HT1E Ga15 NFAT-bla reporter, FRET; 0% DMSO wells, 100% control agonist wells. activation, % at 6 µM. actives 0.69% (n = 65,000). P28566;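 active = activation above a set limit, the screen-wide mean activation plus 3 SD, cut at about 8.5% in these data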;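 also: 100% = positive control agonist at 1 µM giving full maximal response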
Starred values were filed as active, the others as inactive; / = no result given. A selection: hits, their analogues and other compounds. The true share with any hit is near 2.9%.

SMILES	HEK293 NFkB inh	5HT1a antag	SKBR3 24h inh	5HT1a ag	5HT1E antag	HTR1E agonist
COc1cccc(N2CCN(C3OC(=O)c4ccccc43)CC2)c1 (stereo not drawn)	-3	1	81	-1	8	23*
CCNc1cc2n(c(=O)n1)CCc1cc(OC)c(OC)cc1-2	7	6	102	1	9	1
CCn1c(SCC(=O)Nc2cc(C)ccc2C)nc2c(c1=O)SC(C)C2 (stereo not drawn)	9	13	/	70*	0	1
CCOc1ccc2[nH]c(=O)c(CN(Cc3cccs3)Cc3nnnn3C(C)(C)CC)cc2c1	7	32	178	7	17	9.5*
CCOc1ccccc1N1CCN(CC(O)COc2ccc3c(C)cc(=O)oc3c2)CC1 (stereo not drawn)	14	89*	80	5	6	0
CCOC(=O)c1ccc(N=c2sc(C(=O)OC)cc(=O)n2Cc2ccco2)cc1	12	30	/	-2	12	0
CCOc1ccc(C2C(C(=O)OC)=CN(CCOC)C=C2C(=O)OC)cc1	18	-12	/	10	-8	3
CCn1c(CSc2ncccn2)nnc1SCC(=O)N1CCc2ccccc21	10	2	87	-5	-4	0
CC(C)C(=O)NC(c1ccco1)c1ccc2cccnc2c1O (stereo not drawn)	20	39	/	-1	30*	-1
CCOC(=O)c1nn(-c2ccccc2)c(C#N)c1NC(=O)c1nn(CC)cc1Br	4	17	75	2	54*	0
CCCS(=O)(=O)N1CCCC(C(=O)NCCN2CCC(Cc3ccccc3)CC2)C1 (stereo not drawn)	-1	46*	/	-2	-4	0
Cc1cccc(OCCn2c(NC(=O)c3ccco3)nc3ccccc32)c1	14	55*	82	-1	-10	0
CCCS(=O)(=O)N1CCCC(C(=O)NCCCN2CCN(c3cccc(Cl)c3)CC2)C1 (stereo not drawn)	11	37	77	-1	7	3
COc1cc(NC(=O)CCn2c(=O)[nH]c3ccsc3c2=O)cc(OC)c1	3	6	105	-3	-6	0
CCC(c1nnnn1Cc1ccc2c(c1)OCO2)N1CCN(c2ccc(F)cc2)CC1 (stereo not drawn)	6	44*	/	-2	8	-1
CCOc1ccc(S(=O)(=O)N2CCN(c3ccccc3OC)CC2)c2cccnc12	6	-14	69	2	5	0
Cc1cc(C2C(=O)CC(=O)CC2c2ccccc2)on1 (stereo not drawn)	5	7	85	-1	6	12*
Fc1ccc2[nH]c3c(N4CCN(C5CCCCC5)CC4)ncnc3c2c1	/	/	84	2	-13	0
CCOC(=O)N1CCC(Nc2c(-c3ccc(C)c(C)c3)c(=O)c2=O)CC1	10	3	/	-3	1	0
CC1(C)Cc2cccc(OCC(O)CNCc3ccccn3)c2O1 (stereo not drawn)	16	21	/	-1	10	0
COc1cccc(N2CCN(c3c4c(nc5ncnn35)CCC4)CC2)c1	21	6	25*	1	0	0
Cc1cccc(N2CCN(C(=O)Cc3c(C(=O)O)[nH]c4ccc(Cl)cc34)CC2)c1C	11	-4	89	-3	-5	60*
Cc1ccc(OCCn2c(NC(=O)c3ccco3)nc3ccccc32)cc1	4	39	73	-2	5	1
O=C(Cc1cccs1)Nc1ccc(NC(=O)c2ccco2)cc1	8	11	/	-5	-1	-2
Cc1cc(NC(=O)c2ccccc2-c2ccccc2C(=O)O)no1	21	-14	/	1	-3	-1
SMILES	HEK293 NFkB inh	5HT1a antag	SKBR3 24h inh	5HT1a ag	5HT1E antag	HTR1E agonist
Nc1c(S(=O)(=O)c2cccc(Cl)c2)c2nc3ccccc3nc2n1/N=C/c1ccc(O)c(O)c1	7	7	2.7*	-3	28	1
CCOc1cc(NC2CS(=O)(=O)CC2O)c(OCC)cc1NC(=O)c1ccccc1 (stereo not drawn)	13	0	57	-3	2	0
N#CC(c1nc2ccccc2nc1N1CCCCC1)S(=O)(=O)c1ccc(Cl)cc1 (stereo not drawn)	10	5	86	-1	0	12*
CCCC(=O)C1C(=O)CC(C)(C)C(c2cc(C)no2)C1=O (stereo not drawn)	15	-7	85	0	-2	0
O=C(C1CCC1)N1CCc2cc(S(=O)(=O)NCCN3CCN(c4ccccc4F)CC3)ccc21	-5	20	/	3	0	0
COC(=O)c1c(C(=O)OC)c2ccncn2c1Cl	16	-10	/	-2	0	0
C=CCn1c(N)c(C(=O)Nc2ccccc2)c2nc3ccccc3nc21	/	/	95	27*	1	6
CSc1ncccc1C(=O)OCc1ccccc1	6	-11	73	-2	-4	-1
CCCCCOC(=O)Cn1c(SCC(=O)Nc2ccccc2)nc2c1c(=O)[nH]c(=O)n2C	14	-7	89	-1	2	9.7*
CCSc1ccccc1C(=O)Nc1cc(C)on1	7	-1	126	-2	-3	14*
O=c1cc(O)c2c(=O)n3c4c(cccc4c2o1)CCC3	7	5	/	-2	-5	0
Cn1c(=O)c2c(ncn2CC(=O)N2CCN(c3ccc(F)cc3)CC2)n(C)c1=O	10	-9	106	0	0	1
O=C1CC(N2CCN(Cc3ccc4c(c3)OCO4)CC2)C(=O)N1CCc1ccccc1 (stereo not drawn)	4	7	/	0	-4	3
COC(=O)CSc1nnc([C@H](Cc2ccccc2)NC(=O)OC(C)(C)C)o1	13	2	79	0	3	-1
CCC(C)(C)n1nnnc1C(c1ccc(O)c(OC)c1)N1CCN(c2nc3ccccc3s2)CC1 (stereo not drawn)	15	26	80	0	5	25*
Cc1c(CNC(=O)c2nn3c(c2Cl)NC(c2ccccc2)CC3C(F)(F)F)cnn1C (stereo not drawn)	13	2	103	-1	2	0
COc1ccc(C2=NOC(C(=O)Nc3cc(Br)ccc3O)C2)cc1OC (stereo not drawn)	-20	10	/	2	37*	1
O=c1c2cc(N3CCOCC3)ccc2[nH]c(=S)n1CCCN1CCCC1	17	4	/	-1	-8	9.6*
Nc1cccc2cnccc12	9	30	106	-2	33*	0
CN(C)c1nc(N)nc(CSc2n[nH]c(-c3ccccc3)n2)n1	-1	-15	95	-2	30*	0
Clc1ccc(COn2nnc3ccccc32)c(Cl)c1	45*	8	93	-2	3	0
CCC(=O)N1CCc2cc(Br)cc(S(=O)(=O)N3CCN(c4ccccn4)CC3)c21	3	3	88	0	-5	0
Brc1ccc2[nH]c3nc(SCCN4CCOCC4)nnc3c2c1	1	3	/	0	36*	0
CCOC(=O)N1CCN(CC(O)COc2c(OC)cccc2OC)CC1 (stereo not drawn)	0	-10	/	168*	-7	0
